According to ChEMBL document CHEMBL4346731, “Novel meriolin derivatives as rapid apoptosis inducers” (Bioorg Med Chem, 2019):
Calls of active or inactive are those of the source. No cut-off for these calls is given here.

Key:
Ramos [1] = experiment: Induction of apoptosis in human Ramos cells assessed as caspase-3 activation at 10 uM using AcDEVD-AMC as substrate preincubated for up to 8 hrs followed by substrate addition and measured after 60 mins by spectrophotometric method; assay type: functional, cell-based
Summary of the method: (§1)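 Cells in 96-well plates treated for up to 8 h, alongside staurosporine 2.5 μM as positive control. Lysis in caspase buffer (20 mM HEPES, 84 mM KCl, 10 mM MgCl₂, 200 μM EDTA/EGTA, 0.5% NP-40, protease inhibitors), then reaction buffer with Ac-DEVD-AMC added. AMC fluorescence increase followed at 37 °C for at least 60 min.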

Ramos [2] = experiment: Antiproliferative activity against human Ramos cells assessed as reduction in cell viability after 24 hrs by resazurin dye-based spectrophotometric method; assay type: functional
Summary of the method: (§2)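 Cells (DSMZ stock) seeded at 0.5 x 10⁶ cells/mL and exposed to escalating compound concentrations (up to 30 μM) for 24 or 72 h; resazurin 40 μM added for the final 3 h. Resorufin fluorescence read at ex 535/em 590 nm. Viability normalized to 0.1% DMSO controls (100%). IC50 from nonlinear regression; mean of three independent experiments.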

Ramos [3] = experiment: Antiproliferative activity against human Ramos cells assessed as reduction in cell viability after 72 hrs by resazurin dye-based spectrophotometric method; assay type: functional; summary of the method: as §2
[4] = Antiproliferative activity against human Jurkat J16 cells assessed as reduction in cell viability after 24 hrs by resazurin dye-based spectrophotometric method; assay type: functional; summary of the method: as §2
[5] = Antiproliferative activity against human Jurkat J16 cells assessed as reduction in cell viability after 72 hrs by resazurin dye-based spectrophotometric method; assay type: functional; summary of the method: as §2
Ramos [6] = experiment: Induction of apoptosis in human Ramos cells assessed as caspase-3 activation at 3 uM using AcDEVD-AMC as substrate preincubated for up to 8 hrs followed by substrate addition and measured after 60 mins by spectrophotometric method; assay type: functional, cell-based; summary of the method: as §1
Homo sapiens [7] = species on record: Homo sapiens; experiment: Induction of apoptosis in human Jurkat J16 cells assessed as caspase-3 activation at 3 uM using AcDEVD-AMC as substrate preincubated for up to 8 hrs followed by substrate addition and measured after 60 mins by spectrophotometric method; assay type: functional, cell-based; summary of the method: as §1
Homo sapiens [8] = species on record: Homo sapiens; experiment: Induction of apoptosis in human Jurkat J16 cells assessed as caspase-3 activation at 10 uM using AcDEVD-AMC as substrate preincubated for up to 8 hrs followed by substrate addition and measured after 60 mins by spectrophotometric method; assay type: functional, cell-based; summary of the method: as §1
Ramos [9] = experiment: Induction of apoptosis in human Ramos cells assessed as increase in cleaved PARP1 protein expression at 10 uM after 2 to 8 hrs by immunoblotting analysis; assay type: functional, cell-based
Summary of the method: (§3)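 Ramos cells exposed to compound for 2-8 h at concentrations chosen from the cytotoxicity data, with or without the pan-caspase inhibitor Q-VD-OPh (10 μM). Cells were harvested, lysed and immunoblotted with mouse anti-PARP1, using GAPDH as loading control. Detection used IRDye800/680 secondary antibodies on an infrared imager.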

Ramos [10] = experiment: Induction of apoptosis in human Ramos cells assessed as increase in cleaved PARP1 protein expression at 10 uM after 2 to 8 hrs in presence of caspace-inhibitor Q-VD-Oph by immunoblotting analysis; assay type: functional, cell-based; summary of the method: as §3
[11] = biological target: Sphingosine kinase 1 (Homo sapiens) (UniProt Q9NYA1); experiment: Inhibition of SK1 (unknown origin) at 10 uM using sphingosine as substrate preincubated for 15 mins followed by substrate addition and measured after 30 mins by fluorescence based assay relative to control
Sphingosine kinase 1 (Homo sapiens), sequence (Q9NYA1 whole entry): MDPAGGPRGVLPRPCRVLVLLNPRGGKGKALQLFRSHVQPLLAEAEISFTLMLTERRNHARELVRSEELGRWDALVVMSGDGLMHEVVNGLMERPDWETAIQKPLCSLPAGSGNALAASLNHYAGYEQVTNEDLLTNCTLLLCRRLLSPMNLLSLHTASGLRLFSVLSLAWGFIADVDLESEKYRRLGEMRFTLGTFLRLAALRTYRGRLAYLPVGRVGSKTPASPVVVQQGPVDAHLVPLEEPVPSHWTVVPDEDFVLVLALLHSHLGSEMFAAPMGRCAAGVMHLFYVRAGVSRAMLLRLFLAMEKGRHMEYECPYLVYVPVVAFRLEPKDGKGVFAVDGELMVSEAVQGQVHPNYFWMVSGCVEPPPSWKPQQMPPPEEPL
Summary of the method: (§4)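 Compound at 10 µM preincubated 15 min with SK1 (0.5 U/mL final) or SK2 (0.1 U/mL final). Sphingosine 5 µM plus ATP added; reaction 30 min (SK1) or 60 min (SK2) at room temperature. Buffer: 50 mM HEPES pH 7.5, 4 mM MgCl₂, 100 µM orthovanadate, 1 mM DTT, 0.01% Brij 35, 2 mM EGTA. Fluorescent detection reagent added for 60 min in the dark. Inhibition = 100 minus blank-corrected relative fluorescence. Triplicates, two independent experiments; mean ± SEM.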

[12] = biological target: T1, Sphingosine kinase 2 (Homo sapiens) (UniProt Q9NRA0); experiment: Inhibition of SK2 (unknown origin) at 10 using sphingosine as substrate preincubated for 15 mins followed by substrate addition and measured after 60 mins by fluorescence based assay relative to control; summary of the method: as §4
T1 sequence (whole entry): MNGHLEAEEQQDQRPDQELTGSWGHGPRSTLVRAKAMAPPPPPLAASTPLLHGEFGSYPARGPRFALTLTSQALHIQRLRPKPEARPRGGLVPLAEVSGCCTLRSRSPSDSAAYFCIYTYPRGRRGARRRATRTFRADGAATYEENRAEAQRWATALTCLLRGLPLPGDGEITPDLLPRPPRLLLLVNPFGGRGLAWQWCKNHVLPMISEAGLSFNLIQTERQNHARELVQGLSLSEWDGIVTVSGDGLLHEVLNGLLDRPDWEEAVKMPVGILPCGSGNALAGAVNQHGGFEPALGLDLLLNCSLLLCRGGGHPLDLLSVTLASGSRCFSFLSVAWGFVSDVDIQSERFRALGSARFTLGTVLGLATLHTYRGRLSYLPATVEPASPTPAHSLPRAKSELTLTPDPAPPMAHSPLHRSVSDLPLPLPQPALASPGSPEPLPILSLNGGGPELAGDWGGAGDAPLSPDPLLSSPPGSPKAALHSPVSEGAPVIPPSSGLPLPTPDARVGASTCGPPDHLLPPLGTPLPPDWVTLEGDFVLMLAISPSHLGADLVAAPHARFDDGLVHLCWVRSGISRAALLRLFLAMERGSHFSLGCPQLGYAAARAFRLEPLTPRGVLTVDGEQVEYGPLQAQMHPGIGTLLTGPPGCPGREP

Ramos [13] = experiment: Induction of apoptosis in human Ramos cells assessed as caspase-3 activation at 2.5 uM using AcDEVD-AMC as substrate preincubated for up to 8 hrs followed by substrate addition and measured after 60 mins by spectrophotometric method; assay type: functional, cell-based
Summary of the method: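 Ramos cells (DSMZ) plated in 96-well plates and treated for up to 8 h. Cells were then lysed in caspase buffer (20 mM HEPES, 84 mM KCl, 10 mM MgCl2, 200 µM EDTA/EGTA, 0.5% NP-40, protease inhibitors). Reaction buffer with Ac-DEVD-AMC was added, and AMC fluorescence increase was read at 37 °C for at least 60 min. Positive control: staurosporine 2.5 µM.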

Ramos [14] = experiment: Induction of apoptosis in human Ramos cells assessed as caspase-3 activation at 1 uM using AcDEVD-AMC as substrate preincubated for up to 8 hrs followed by substrate addition and measured after 60 mins by spectrophotometric method; assay type: functional, cell-based; summary of the method: as §1
Homo sapiens [15] = species on record: Homo sapiens; experiment: Induction of apoptosis in human Jurkat J16 cells assessed as caspase-3 activation at 1 uM using AcDEVD-AMC as substrate preincubated for up to 8 hrs followed by substrate addition and measured after 60 mins by spectrophotometric method; assay type: functional, cell-based; summary of the method: as §1
Ramos [16] = experiment: Induction of apoptosis in human Ramos cells assessed as increase in cleaved PARP1 protein expression at 1 uM after 2 to 8 hrs by immunoblotting analysis; assay type: functional, cell-based; summary of the method: as §3
Ramos [17] = experiment: Induction of apoptosis in human Ramos cells assessed as increase in cleaved PARP1 protein expression at 1 uM after 2 to 8 hrs in presence of caspace-inhibitor Q-VD-Oph by immunoblotting analysis; assay type: functional, cell-based; summary of the method: as §3
Ramos [18] = experiment: Induction of apoptosis in human Ramos cells assessed as caspase-3 activation at 0.3 uM using AcDEVD-AMC as substrate preincubated for up to 8 hrs followed by substrate addition and measured after 60 mins by spectrophotometric method; assay type: functional, cell-based; summary of the method: as §1
Homo sapiens [19] = species on record: Homo sapiens; experiment: Induction of apoptosis in human Jurkat J16 cells assessed as caspase-3 activation at 0.3 uM using AcDEVD-AMC as substrate preincubated for up to 8 hrs followed by substrate addition and measured after 60 mins by spectrophotometric method; assay type: functional, cell-based; summary of the method: as §1
Ramos [20] = experiment: Induction of apoptosis in human Ramos cells assessed as increase in cleaved PARP1 protein expression at 0.1 uM after 2 to 8 hrs by immunoblotting analysis; assay type: functional, cell-based; summary of the method: as §3
Ramos [21] = experiment: Induction of apoptosis in human Ramos cells assessed as caspase-3 activation at 0.1 uM using AcDEVD-AMC as substrate preincubated for up to 8 hrs followed by substrate addition and measured after 60 mins by spectrophotometric method; assay type: functional, cell-based; summary of the method: as §1
Homo sapiens [22] = species on record: Homo sapiens; experiment: Induction of apoptosis in human Jurkat J16 cells assessed as caspase-3 activation at 0.1 uM using AcDEVD-AMC as substrate preincubated for up to 8 hrs followed by substrate addition and measured after 60 mins by spectrophotometric method; assay type: functional, cell-based; summary of the method: as §1
Ramos [23] = experiment: Induction of apoptosis in human Ramos cells assessed as increase in cleaved PARP1 protein expression at 0.1 uM after 2 to 8 hrs in presence of caspace-inhibitor Q-VD-Oph by immunoblotting analysis; assay type: functional, cell-based; summary of the method: as §3

SMILES	IC50 (Ramos [2]) [nM]	IC50 (Ramos [3]) [nM]	IC50 [4] [nM]	IC50 [5] [nM]	Activity (Ramos [6])	Activity (Homo sapiens [7])	inhibition [11] [%]	inhibition [12] [%]	Activity (Ramos [14])	Activity (Homo sapiens [15])	Activity (Ramos [16])	Activity (Ramos [17])	Activity (Ramos [18])	Activity (Homo sapiens [19])	further results
Nc1nccc(-c2c[nH]c3ncccc23)n1 [MERIOLIN 1]	4800	3730	4530	2740	Active	Active	10	72							Activity (Ramos [1]): Active; Activity (Homo sapiens [8]): Active; Activity (Ramos [9]): Active; Activity (Ramos [10]): inactive
CN[C@@H]1C[C@H]2O[C@@](C)([C@@H]1OC)n1c3ccccc3c3c4c(c5c6ccccc6n2c5c31)C(=O)NC4															Activity (Ramos [13]): Active
Nc1cc(-c2c[nH]c3ncccc23)ccn1	970	600	870	480	Active	Active	10	39	Active	Active	Active	inactive			
c1ccc(CNc2ccc(-c3c[nH]c4ncccc34)cn2)cc1	300	180	240	110					Active	Active	Active	inactive	Active	Active	
COc1cc(-c2c[nH]c3ncccc23)nc(N)n1	6040	3900	5560	3080	Active	Active									Activity (Ramos [1]): Active; Activity (Homo sapiens [8]): Active; Activity (Ramos [9]): Active; Activity (Ramos [10]): inactive
Nc1cc(-c2c[nH]c3ncccc23)cc(N)n1	110	70	110	60			18	87					Active	Active	Activity (Ramos [20]): Active; Activity (Ramos [21]): Active; Activity (Homo sapiens [22]): Active; Activity (Ramos [23]): inactive
Nc1cc(-c2c[nH]c3ncccc23)nc(N)n1	370	240	430	210					Active	Active	Active	inactive	Active	Active	
